Experimental data: ChEMBL document CHEMBL1139690, “Comparison between two classes of selective EP(3) antagonists and their biological activities” (Bioorg Med Chem Lett, 2006)

Legend:
[1] = molecular target: T1, Prostaglandin E2 receptor EP1 subtype (Homo sapiens, UniProt P34995); assay: Binding affinity to EP1 receptor
T1 sequence (P34995 whole entry): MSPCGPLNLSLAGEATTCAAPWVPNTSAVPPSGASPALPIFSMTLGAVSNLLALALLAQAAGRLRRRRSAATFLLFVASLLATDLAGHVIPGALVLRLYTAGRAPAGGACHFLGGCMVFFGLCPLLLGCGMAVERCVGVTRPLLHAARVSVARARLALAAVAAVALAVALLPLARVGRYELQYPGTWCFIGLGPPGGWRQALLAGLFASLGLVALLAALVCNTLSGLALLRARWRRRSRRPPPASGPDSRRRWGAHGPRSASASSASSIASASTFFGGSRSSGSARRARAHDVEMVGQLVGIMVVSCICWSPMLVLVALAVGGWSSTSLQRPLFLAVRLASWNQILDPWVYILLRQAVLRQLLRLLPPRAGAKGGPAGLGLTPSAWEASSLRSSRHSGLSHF

[2] = molecular target: Prostaglandin E2 receptor EP2 subtype (Homo sapiens, UniProt P43116); assay: Binding affinity to EP2 receptor
Chain of Prostaglandin E2 receptor EP2 subtype (P43116 whole entry): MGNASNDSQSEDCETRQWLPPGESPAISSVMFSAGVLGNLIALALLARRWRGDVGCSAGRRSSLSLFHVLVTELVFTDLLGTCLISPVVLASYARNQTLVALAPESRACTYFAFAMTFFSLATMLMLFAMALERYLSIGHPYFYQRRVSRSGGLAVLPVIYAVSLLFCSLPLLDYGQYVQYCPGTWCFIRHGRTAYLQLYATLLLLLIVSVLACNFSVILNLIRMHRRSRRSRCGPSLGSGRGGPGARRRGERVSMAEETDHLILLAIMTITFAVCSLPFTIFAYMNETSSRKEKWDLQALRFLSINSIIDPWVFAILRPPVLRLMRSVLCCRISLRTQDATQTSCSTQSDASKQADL

[3] = molecular target: T2, Prostaglandin E2 receptor EP3 subtype (Homo sapiens, UniProt P43115); assay: Binding affinity to EP3 receptor
T2 sequence (P43115 whole entry): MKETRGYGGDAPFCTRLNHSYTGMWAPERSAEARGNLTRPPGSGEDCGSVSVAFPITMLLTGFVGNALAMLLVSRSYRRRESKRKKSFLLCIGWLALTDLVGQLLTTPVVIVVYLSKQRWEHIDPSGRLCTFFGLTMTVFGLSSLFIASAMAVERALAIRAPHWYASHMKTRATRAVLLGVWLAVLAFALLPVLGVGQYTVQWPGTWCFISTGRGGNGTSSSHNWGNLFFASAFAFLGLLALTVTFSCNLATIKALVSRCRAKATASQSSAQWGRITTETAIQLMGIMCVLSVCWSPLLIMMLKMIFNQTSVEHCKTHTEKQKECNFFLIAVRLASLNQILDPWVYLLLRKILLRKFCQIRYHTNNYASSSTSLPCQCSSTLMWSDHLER

[4] = molecular target: Prostaglandin E2 receptor EP4 subtype (Homo sapiens, UniProt P35408); assay: Binding affinity to EP4 receptor
Chain of Prostaglandin E2 receptor EP4 subtype (P35408 whole entry): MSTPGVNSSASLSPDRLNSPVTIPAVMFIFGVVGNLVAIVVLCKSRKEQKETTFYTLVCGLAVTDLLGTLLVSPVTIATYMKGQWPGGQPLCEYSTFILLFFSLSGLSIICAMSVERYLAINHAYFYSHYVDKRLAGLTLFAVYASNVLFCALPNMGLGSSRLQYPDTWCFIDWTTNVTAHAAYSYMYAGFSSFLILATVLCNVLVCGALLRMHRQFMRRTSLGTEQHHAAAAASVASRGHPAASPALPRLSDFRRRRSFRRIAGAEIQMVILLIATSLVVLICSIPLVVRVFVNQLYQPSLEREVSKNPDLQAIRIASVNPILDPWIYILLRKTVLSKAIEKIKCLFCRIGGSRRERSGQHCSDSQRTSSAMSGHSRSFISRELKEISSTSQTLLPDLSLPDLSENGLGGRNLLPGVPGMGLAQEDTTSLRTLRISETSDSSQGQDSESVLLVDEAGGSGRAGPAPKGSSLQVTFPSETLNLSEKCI

[5] = molecular target: T3, Prostaglandin E2 receptor EP3 subtype (Homo sapiens) (UniProt P43115); assay: Antagonistic activity at EP3 receptor assessed as inhibition of cAMP production in HEK EBNA cells; type: functional, cell-based; conditions: HEK293-EBNA, filed as antagonist
T3 sequence (whole entry): T2 sequence (P43115 whole entry)

[6] = Stability in rat hepatocytes after 3 hrs; type: ADME, cell-based, Hepatocyte; conditions: read-out: Stability
Outline: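 Incubation with rat hepatocytes for 3 h; percentage of parent compound recovered intact.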

[7] = Bioavailability in Sprague-Dawley rat at 10 mg/kg, po and 5 mg/kg, iv; type: ADME, organism-based; conditions: in vivo
[8] = Clearance in Sprague-Dawley rat at 10 mg/kg, po and 5 mg/kg, iv; type: ADME, organism-based; conditions: in vivo
[9] = Half life in Sprague-Dawley rat at 10 mg/kg, po and 5 mg/kg, iv; type: ADME, organism-based; conditions: in vivo
[10] = Cmax in Sprague-Dawley rat at 10 mg/kg, po and 5 mg/kg, iv after 30 mins; type: ADME, organism-based; conditions: in vivo
[11] = test system: Rattus norvegicus; assay: Antiinflammatory activity against carrageenan-induced paw edema in po dosed rat; type: functional
[12] = test system: Rattus norvegicus; assay: Effect on carrageenan-induced paw hyperalgesia in po dosed rat; type: functional
[13] = test system: Rattus norvegicus; assay: Concentration in carrageenan-induced hyperalgesic rat at 10 mg/kg, po, 1 hr postdose; type: functional
Outline: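 Young 100 g rats from the hyperalgesia model given 10 mg/kg po in 0.5% methocel as sodium salts; plasma concentration measured 1 h post-dosing, at the time hyperalgesia was assessed.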

[14] = molecular target: Prostacyclin receptor (Homo sapiens, UniProt P43119); assay: Binding affinity to IP receptor
Chain of Prostacyclin receptor (P43119 whole entry): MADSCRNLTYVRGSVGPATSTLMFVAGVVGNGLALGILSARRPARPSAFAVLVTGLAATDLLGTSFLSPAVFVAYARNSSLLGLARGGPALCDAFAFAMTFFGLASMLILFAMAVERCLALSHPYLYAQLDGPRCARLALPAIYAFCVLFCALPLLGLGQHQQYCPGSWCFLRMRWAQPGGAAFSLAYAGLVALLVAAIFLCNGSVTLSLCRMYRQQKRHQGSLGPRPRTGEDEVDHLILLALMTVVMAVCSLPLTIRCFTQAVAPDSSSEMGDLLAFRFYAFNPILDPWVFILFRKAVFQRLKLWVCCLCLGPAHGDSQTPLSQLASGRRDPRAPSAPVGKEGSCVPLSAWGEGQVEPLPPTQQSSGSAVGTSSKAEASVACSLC

[15] = molecular target: T4, Thromboxane A2 receptor (Homo sapiens, UniProt P21731); assay: Binding affinity to TP receptor
T4 sequence (P21731 whole entry): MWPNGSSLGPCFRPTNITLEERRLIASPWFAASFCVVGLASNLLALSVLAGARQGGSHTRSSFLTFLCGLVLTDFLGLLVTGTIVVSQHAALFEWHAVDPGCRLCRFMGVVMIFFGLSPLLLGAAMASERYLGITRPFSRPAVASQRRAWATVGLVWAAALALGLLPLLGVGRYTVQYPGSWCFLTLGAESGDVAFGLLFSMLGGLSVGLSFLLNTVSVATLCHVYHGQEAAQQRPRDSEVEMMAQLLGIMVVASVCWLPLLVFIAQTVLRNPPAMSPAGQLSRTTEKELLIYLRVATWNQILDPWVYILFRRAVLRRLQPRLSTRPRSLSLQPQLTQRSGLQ

[16] = molecular target: Prostaglandin F2-alpha receptor (Homo sapiens, UniProt P43088); assay: Binding affinity to FP receptor
Chain of Prostaglandin F2-alpha receptor (P43088 whole entry): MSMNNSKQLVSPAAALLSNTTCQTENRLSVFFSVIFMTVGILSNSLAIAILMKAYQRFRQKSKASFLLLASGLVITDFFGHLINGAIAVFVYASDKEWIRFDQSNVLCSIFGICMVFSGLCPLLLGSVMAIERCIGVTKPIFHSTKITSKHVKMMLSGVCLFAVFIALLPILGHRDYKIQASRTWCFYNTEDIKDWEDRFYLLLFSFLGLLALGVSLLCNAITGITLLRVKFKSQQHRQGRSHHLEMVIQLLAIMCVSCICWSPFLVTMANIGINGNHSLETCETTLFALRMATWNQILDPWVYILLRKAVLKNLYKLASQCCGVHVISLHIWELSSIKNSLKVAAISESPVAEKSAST

[17] = molecular target: T5, Prostaglandin D2 receptor (Homo sapiens, UniProt Q13258); assay: Binding affinity to DP receptor
T5 sequence (Q13258 whole entry): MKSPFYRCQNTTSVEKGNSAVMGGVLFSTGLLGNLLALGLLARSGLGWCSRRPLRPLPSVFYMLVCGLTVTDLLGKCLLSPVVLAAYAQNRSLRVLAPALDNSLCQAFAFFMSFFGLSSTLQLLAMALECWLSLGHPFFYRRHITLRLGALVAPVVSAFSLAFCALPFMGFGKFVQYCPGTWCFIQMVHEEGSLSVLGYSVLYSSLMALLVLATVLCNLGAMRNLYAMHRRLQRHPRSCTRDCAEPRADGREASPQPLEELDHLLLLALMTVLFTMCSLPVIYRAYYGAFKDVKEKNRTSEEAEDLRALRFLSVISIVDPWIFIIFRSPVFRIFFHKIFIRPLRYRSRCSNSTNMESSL

[18] = test system: Rattus norvegicus; assay: Concentration in carrageenan-induced hyperalgesic rat at 5 mg/kg, po, 1 hr postdose; type: functional
[19] = molecular target: T2, Prostaglandin E2 receptor EP3 subtype; assay: Binding affinity to EP3 receptor in presence of HSA
[20] = Metabolism in human hepatocytes; type: ADME, cell-based, Hepatocyte; conditions: read-out: Activity
[21] = Cmax in Sprague-Dawley rat at 10 mg/kg, po and 5 mg/kg, iv after 1 hr; type: ADME, organism-based; conditions: in vivo

Row | Compound | Ki [1] | Ki [2] | Ki [3] | Ki [4] | Kb [5] [nM] | remaining at 3 h [6] [%] | bioavailability [7] [%] | clearance [8] [mL/min] | half-life [9] [h] | Cmax [10] [µM] | Ki [14] [nM] | Ki [15] [nM] | Ki [16] [nM] | Ki [17] | Ki [19] | ED50 [11] [mg/kg] | ED50 [12] [mg/kg] | Activity [13] [µM] | other results
1 | Cc1ccc(OCc2ccccc2)c(/C=C/Cc2ccccc2/C=C/C(=O)O)c1 | 19000 nM | 860 nM (antagonist) | 9 nM (antagonist) | 2000 nM (antagonist) | 32 | 8 | 97 | 10 | 2 | 22 | > 500 | > 500 | > 500 | > 500 nM | – | 0.9 | 20 | 1.2 | –
2 | Cc1ccc(OCc2ccccc2)c(C/C=C/c2ccccc2/C=C/C(=O)O)c1 | 19000 nM | 860 nM (antagonist) | 9 nM (antagonist) | 2000 nM (antagonist) | 32 | 8 | 97 | 10 | 2 | 22 | > 500 | > 500 | > 500 | > 500 nM | – | 0.9 | 20 | 0.24 | –
3 | COc1ccc(Br)cc1S(=O)(=O)NC(=O)/C=C/c1ccccc1Cc1ccc2cc(OCc3ccccc3)ccc2c1 | > 100000 nM | > 100000 nM | 0.9 nM (antagonist) | 8000 nM (antagonist) | 0.7 | – | – | – | – | – | > 500 | > 500 | > 500 | > 500 nM | 0.7 nM (antagonist) | – | > 30 | 8 | –
4 | O=C(/C=C/c1ccccc1Cc1ccc2cc(OCc3ccccc3)ccc2c1)NS(=O)(=O)c1cccs1 | 3200 nM (antagonist) | 8000 nM (antagonist) | 0.6 nM (antagonist) | 1100 nM (antagonist) | – | – | – | – | – | – | – | – | – | – | 2.4 nM (antagonist) | – | – | – | –

The next lines start with results.

Row | Ki [1] | Ki [2] | Ki [3] | Ki [4] | Kb [5] [nM] | remaining at 3 h [6] [%] | bioavailability [7] [%] | clearance [8] [mL/min] | half-life [9] [h] | Cmax [10] [µM] | Ki [14] [nM] | Ki [15] [nM] | Ki [16] [nM] | Ki [17] | Ki [19] | Compound | ED50 [11] [mg/kg] | ED50 [12] [mg/kg] | Activity [13] [µM] | other results
5 | > 100000 nM | > 40000 nM | 3.2 nM (antagonist) | > 15000 nM | – | – | 59 | 3.1 | 3 | 28 | > 500 | > 500 | > 500 | 82 nM (antagonist) | 46 nM (antagonist) | O=C(O)/C=C/c1ccccc1Cc1ccc2cc(OCc3ccccc3)ccc2c1 | > 10 | 4.6 | – | Activity [18]: 11 µM
6 | > 100000 nM | – | 47 nM (antagonist) | 13000 nM | – | – | – | – | – | – | > 500 | > 500 | > 500 | > 500 nM | 400 nM (antagonist) | O=C(O)/C=C/c1ccccc1Cc1ccc2ccccc2c1 | – | 30 | 5.4 | –
7 | 6700 nM (antagonist) | 5400 nM (antagonist) | 3 nM (antagonist) | 620 nM (antagonist) | 5.8 | – | 74 | 16 | 2 | 25 | > 500 | > 500 | > 500 | > 500 nM | – | Cc1ccc(OCc2c(Cl)cccc2Cl)c(/C=C/Cc2ccccc2/C=C/C(=O)O)c1 | 5.1 | 5.8 | 2.5 | –
8 | 9600 nM (antagonist) | 8600 nM (antagonist) | – | 1300 nM (antagonist) | – | 43 | 144 | 12 | 3 | 21 | > 500 | > 500 | > 500 | > 500 nM | – | O=C(/C=C/c1ccccc1Cc1ccc2ccccc2c1)NS(=O)(=O)c1cccs1 | 1.2 | 6.2 | 5 | metabolised [20]: 45%
9 | 39000 nM | > 50000 nM | 0.6 nM (antagonist) | 890 nM (antagonist) | 0.6 | 30 | 72 | 1 | 4 | – | > 500 | > 500 | > 500 | > 500 nM | 6.9 nM (antagonist) | COc1ccc(Br)cc1S(=O)(=O)NC(=O)/C=C/c1ccccc1Cc1ccc2ccccc2c1 | 3.3 | 3.3 | 32 | metabolised [20]: 36%; Cmax [21]: 50 µM
